{"source": "ChEMBL document CHEMBL5230171", "about": "“Expanding the structure-activity relationships of alkynyl diphenylurea scaffold as promising antibacterial agents” (RSC Med Chem, 2023)", "key": {"Staphylococcus aureus [1]": {"tested_on": "Staphylococcus aureus", "experiment": "Antibacterial activity against vancomycin resistant Staphylococcus aureus 9 assessed as inhibition of bacterial growth incubated for 18 to 20 hrs by CLSI protocol based broth microdilution method", "type": "functional", "settings": "time 18-20 hrs", "procedure,_shortened": "(§1)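 Broth microdilution against staphylococcal clinical isolates. Each strain was prepared as a 0.5 McFarland suspension and diluted in cation-adjusted Mueller Hinton broth to ~5 × 10^5 CFU mL−1. Serial dilutions of test agents in DMSO stock were incubated with the bacteria, and the MIC was recorded.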"}, "Staphylococcus aureus [2]": {"tested_on": "Staphylococcus aureus", "experiment": "(§2) Antibacterial activity against methicillin resistant Staphylococcus aureus NRS384 USA300 infected in Balb/c mouse model of skin infection assessed as reduction in inflammation administered topically twice daily for three consecutive days from day 4 to 6 and measured 24 hrs post last dose", "type": "functional, organism-based", "settings": "route top, time 4.0 day", "procedure,_shortened": "(§3)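 Mice were anesthetized with 2,2,2-tribromoethanol and injected subcutaneously with 100 μL containing 2 × 10^9 CFU MRSA USA300 in 0.5% HPMC in saline. Topical treatment used a petroleum jelly vehicle, with a fusidic acid positive control. Lesions were photographed 24 h after the last dose. A ~1.5 cm2 skin patch (homogenized in 1 mL saline) and the spleen (in 0.5 mL) were serially diluted and plated on MSA at 37 °C overnight for CFU.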"}, "Staphylococcus aureus [3]": {"tested_on": "Staphylococcus aureus", "experiment": "Antibacterial activity against methicillin resistant Staphylococcus aureus 119 assessed as inhibition of bacterial growth incubated for 18 to 20 hrs by CLSI protocol based broth microdilution method", "type": "functional", "settings": "time 18-20 hrs", "procedure,_shortened": "as §1"}, "Staphylococcus aureus [4]": {"tested_on": "Staphylococcus aureus", "experiment": "Antibacterial activity against methicillin resistant Staphylococcus aureus NRS384 USA300 assessed as inhibition of bacterial growth incubated for 18 to 20 hrs by CLSI protocol based broth microdilution method", "type": "functional", "settings": "time 18-20 hrs, read-out: MIC", "procedure,_shortened": "as §1"}, "Staphylococcus aureus [5]": {"tested_on": "Staphylococcus aureus", "experiment": "Induction of drug resistance in methicillin resistant Staphylococcus aureus NRS384 USA300 assessed as fold change in MIC measured from passage 5 to 14 by broth microdilution method", "type": "functional", "procedure,_shortened": "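Multi-step resistance in MRSA USA300 over 14 consecutive passages, with rifampicin as the control antibiotic. The MIC was determined by broth microdilution at each passage. Resistance was defined as a greater than four-fold rise over the initial MIC.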"}, "Staphylococcus aureus [6]": {"tested_on": "Staphylococcus aureus", "experiment": "Antibacterial activity against vancomycin resistant Staphylococcus aureus 12 assessed as inhibition of bacterial growth at 0.5 ug/ml incubated for 18 to 20 hrs by CLSI protocol based broth microdilution method", "type": "functional, organism-based", "settings": "dose 0.5 µg/ml, time 18-20 hrs"}, "Vero": {"tested_on": "Vero", "experiment": "Cytotoxicity against African green monkey Vero cells assessed as reduction in cell viability at 64 ug/ml incubated for 24 hrs by MTS assay", "type": "toxicity, cell-based", "settings": "chlorocebus sabaeus, dose 64 µg/ml", "procedure,_shortened": "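Vero or HaCaT cells were exposed to 32, 64 and 128 μg mL−1 compound in triplicate for 24 h at 37 °C, 5% CO2, with a DMSO control. MTS was then added for 4 h and OD490 read. Analysis used two-way ANOVA with Dunnett's post hoc test (p < 0.05).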"}, "[7]": {"tested_on": "Staphylococcus epidermidis", "experiment": "Antibacterial activity against Staphylococcus epidermidis 101 assessed as inhibition of bacterial growth incubated for 18 to 20 hrs by CLSI protocol based broth microdilution method", "type": "functional", "settings": "time 18-20 hrs", "procedure,_shortened": "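Staphylococcal and E. coli strains were diluted from a 0.5 McFarland suspension in cation-adjusted Mueller Hinton broth to ~5 × 10^5 CFU mL−1. They were incubated with serial dilutions of test agent in broth microdilution, and the MIC was recorded.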"}, "Staphylococcus aureus [8]": {"tested_on": "Staphylococcus aureus", "experiment": "as §2, with “bacterial burden in skin lesions” for “inflammation”", "type": "functional", "settings": "route top; time 4 day", "procedure,_shortened": "as §3"}, "Enterococcus faecium": {"tested_on": "Enterococcus faecium", "experiment": "Antibacterial activity against Enterococcus faecium 700221 assessed as inhibition of bacterial growth incubated for 18 to 20 hrs by CLSI protocol based broth microdilution method", "type": "functional", "settings": "time 18-20 hrs", "procedure,_shortened": "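Enterococci and L. monocytogenes were diluted from a 0.5 McFarland suspension in TSB. They were incubated with serial dilutions of test agent in broth microdilution, and the MIC was recorded.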"}, "Streptococcus mutans": {"tested_on": "Streptococcus mutans", "experiment": "Antibacterial activity against Streptococcus mutans 25175 assessed as inhibition of bacterial growth incubated for 18 to 20 hrs by CLSI protocol based broth microdilution method", "type": "functional", "settings": "time 18-20 hrs", "procedure,_shortened": "(§4)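 Streptococci were diluted from a 0.5 McFarland suspension in cation-adjusted Mueller Hinton broth with 5% lysed horse blood. They were incubated with serial dilutions of test agent in broth microdilution, and the MIC was recorded.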"}, "[9]": {"experiment": "Hemolytic activity in rabbit erythrocytes at 16 ug/ml incubated for 30 mins by absorbance based assay", "type": "toxicity, cell-based, Oryctolagus cuniculus, Erythrocyte", "settings": "at 16 µg/mL, read-out: Activity", "procedure,_shortened": "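Rabbit erythrocytes were washed three times in PBS pH 7.4 and adjusted to A540 0.8. They were mixed 1:1 with compound (final 16, 32, 64 μg mL−1) for 30 min at 37 °C. After centrifugation at 13 000 × g for 5 min, supernatant A540 was read as % of 1% Triton X-100 complete hemolysis. PBS served as negative control. Each concentration was run twice.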"}, "Staphylococcus aureus [10]": {"tested_on": "Staphylococcus aureus", "experiment": "Antibacterial activity against methicillin resistant Staphylococcus aureus 384 assessed as inhibition of bacterial growth incubated for 18 to 20 hrs by CLSI protocol based broth microdilution method", "type": "functional", "settings": "time 18-20 hrs", "procedure,_shortened": "as §1"}, "Streptococcus pneumoniae": {"tested_on": "Streptococcus pneumoniae", "experiment": "Antibacterial activity against Streptococcus pneumoniae 51916 assessed as inhibition of bacterial growth incubated for 18 to 20 hrs by CLSI protocol based broth microdilution method", "type": "functional", "settings": "time 18-20 hrs", "procedure,_shortened": "as §4"}, "Staphylococcus aureus [11]": {"tested_on": "Staphylococcus aureus", "experiment": "Antibacterial activity against methicillin resistant Staphylococcus aureus 386 assessed as inhibition of bacterial growth at 0.5 ug/ml incubated for 18 to 20 hrs by CLSI protocol based broth microdilution method", "type": "functional, organism-based", "settings": "dose 0.5 µg/ml, time 18-20 hrs"}, "Streptococcus pyogenes": {"tested_on": "Streptococcus pyogenes", "experiment": "Antibacterial activity against Streptococcus pyogenes MGAS 9882 assessed as inhibition of bacterial growth incubated for 18 to 20 hrs by CLSI protocol based broth microdilution method", "type": "functional", "settings": "time 18-20 hrs", "procedure,_shortened": "as §4"}, "Staphylococcus aureus [12]": {"tested_on": "Staphylococcus aureus", "experiment": "Antibacterial activity against vancomycin resistant Staphylococcus aureus 12 assessed as inhibition of bacterial growth incubated for 18 to 20 hrs by CLSI protocol based broth microdilution method", "type": "functional", "settings": "time 18-20 hrs", "procedure,_shortened": "as §1"}}, "note": "Activity calls are given as the source filed them.", "data": [{"smiles": "C/C(=N\\NC(=N)N)c1ccc(NC(=O)Nc2ccc(C#Cc3ccccc3)cc2)cc1", "values": [{"measurement": "MIC", "setting": "Staphylococcus aureus [1]", "value": 0.5, "unit": "µg/mL"}, {"measurement": "Activity", "setting": "Staphylococcus aureus [2]", "value": "Active"}, {"measurement": "MIC", "setting": "Staphylococcus aureus [3]", "value": 0.5, "unit": "µg/mL"}, {"measurement": "MIC", "setting": "Staphylococcus aureus [4]", "value": 0.5, "unit": "µg/mL"}, {"measurement": "fold change (FC)", "setting": "Staphylococcus aureus [5]", "value": 1}, {"measurement": "Activity", "setting": "Staphylococcus aureus [6]", "value": "Active"}, {"measurement": "Activity", "setting": "Vero", "value": "Non-Toxic"}, {"measurement": "MIC", "setting": "[7]", "value": 0.5, "unit": "µg/mL"}, {"measurement": "Activity", "setting": "Staphylococcus aureus [8]", "value": 0.5, "unit": "log10CFU/ml"}, {"measurement": "MIC", "setting": "Enterococcus faecium", "value": 0.5, "unit": "µg/mL"}, {"measurement": "MIC", "setting": "Streptococcus mutans", "value": 0.5, "unit": "µg/mL"}, {"measurement": "hemolysis at 0.5 h, 16 ug/ml", "setting": "[9]", "value": 2, "unit": "%"}, {"measurement": "MIC", "setting": "Staphylococcus aureus [10]", "value": 0.5, "unit": "µg/mL"}, {"measurement": "MIC", "setting": "Streptococcus pneumoniae", "value": 0.5, "unit": "µg/mL"}, {"measurement": "Activity", "setting": "Staphylococcus aureus [11]", "value": "Active"}, {"measurement": "MIC", "setting": "Streptococcus pyogenes", "value": 0.5, "unit": "µg/mL"}, {"measurement": "MIC", "setting": "Staphylococcus aureus [12]", "value": 0.5, "unit": "µg/mL"}]}]}
